# Source: PubChem
# FN deposition inh: fibronectin deposition inhibition | inhibition, % at 12.6 µM | hit rate 0.086% among 350,000 | AH1F fibroblasts, Alexa488-fibronectin deposition fluorescence, overnight;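 active = mean inhibition across replicates of 30% or more, regardless of how many single replicates reach that level; inconclusive = mean under 30% yet at least half of replicates reach 30%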
#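 material = AH1F fibroblast monolayer depositing Alexa488-labelled fibronectin into matrix | amount = 10000 AH1F cells/well | buffer or medium = DMEM plus 2% serum, read in PBS | incubation = 1 h cell adhesion before compound, then overnight fibronectin incubation | detection = fluorescence at 485 nm excitation, 525 nm emission | evaluation = percent inhibition as loss of matrix-bound fibronectin fluorescence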
# PGC1a acetyl inh: lowers PGC1a acetylation signal in U2OS cells | AlphaScreen anti-acetyl-lysine; with virally co-expressed GCN5 acetyltransferase | AID 651687 | hit rate 0.17% among 350,000 | inhibition, % at 15.6 µM;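 active = every replicate shows inhibition of at least 40%; inconclusive = mean inhibition at least 40% but some replicate below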
# Ecoli rRNA inh: inhibits bacterial ribosomal RNA function over humanized ribosomes | E. coli WT GFP vs humanized-ribosome RFP mutants, fluorescence, 24 h; hits give low values; DMSO median 0, no signal -100 | hit rate 1.6% among 350,000 | GFP signal change (wild-type ribosome), % (no concentration beside the values);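 active = significant combined selectivity score with lowered wild-type GFP, culture density cut under 30%, mutant RFP and density less affected; inactive = any of these conditions unmet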
# PglD DTNB: inhibitors of Campylobacter jejuni PglD acetyltransferase | purified PglD enzyme, DTNB colorimetric CoA detection | inhibition, % at 12.5 µM | hit rate 0.098% among 360,000; in the data active = inhibition above about 16%, passing the limit was not always enough; inconclusive = no clear call, values can overlap the other calls
# HIV Env fusion: blocks HIV Env-driven cell-cell fusion. AID 651610. hit rate 1.1% among 360,000. HeLa-JRFL Env/CEM21 cell fusion, luciferase. inhibition, % at 12.3 µM;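 active = mean replicate inhibition score of at least 50 and every replicate individually at or above 50; inconclusive = only one of the two criteria met; inactive = mean below 50 and not all replicates reaching 50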
# DENV2 CPE: protects cells from dengue virus 2 cytopathic effect | hit rate 1.7% among 350,000 | DENV2-infected cells, cytopathic effect rescue, plate reader | CPE inhibition, % at 9.99 µM | AID 651640; in the data active = CPE inhibition above about 20%, passing the limit was not always enough; inconclusive = no clear call, values can overlap the other calls; tested in BHK-21 cells
# AID977621: growth inhibition of wild-type GFP E. coli, dose response, H69 mutant RFP, cherry-pick. E. coli wild-type GFP strain growth, fluorescence, 24 h. AID 977621. activity change, negative = inhibition at 50 µM. 1,900 tested, under 10 active. shares compounds with Ecoli rRNA inh;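 active = Wild-type ribosome reporter drop at least double the humanized mutant ribosome reporter drop, growth loss under a set limit; inconclusive = no clear call, values can overlap the other calls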;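 note: wild-type GFP and H69 mutant RFP strains grown together 50/50 in each well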
# AID977628: E. coli growth inhibition, wild-type GFP versus h24 humanized RFP strain, dose response, h24 mutant RFP vs wild-type GFP, cherry-pick; AID 977628; E. coli WT GFP strain growth, fluorescence, 24 h; 1,900 tested, under 10 active; activity change, negative = inhibition at 50 µM; shares compounds with Ecoli rRNA inh;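 active = compound lowering the normal-ribosome reporter at least twice as much as the humanized-ribosome reporter, growth loss under a set limit; inconclusive = no clear call, values can overlap the other calls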;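 note: wild-type GFP and h24 humanized RFP strains co-cultured 1 to 1 per well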
# Hits are given with their value; 0 = inactive; ? = inconclusive; - = no result given; ! = not active in a repeat. Shown are actives, neighbours in structure and some others; about 3.5% of the full set was active somewhere.
SMILES,FN deposition inh,PGC1a acetyl inh,Ecoli rRNA inh,PglD DTNB,HIV Env fusion,DENV2 CPE,AID977621,AID977628
CCC(=O)N1C[C@@H](C)[C@H](OC)CN(C)C(=O)c2cc(NC(=O)COC)ccc2OC[C@@H]1C,0,0,0,0,-,0,-,-
CN1C(=O)c2cc(NC(=O)c3cccc(Cl)c3)ccc2OC[C@H]2O[C@@H](CC(=O)NC3CCCCC3)CC[C@@H]21,0,0,0,-,-,0,-,-
C[C@@H]1CCCCO[C@@H](CN(C)Cc2ccncc2)[C@@H](C)CN([C@H](C)CO)C(=O)c2cc(NS(=O)(=O)c3ccccc3)ccc2O1,0,0,0,0,0,0,-,-
O=C(Nc1cccc(Oc2ccc3c(c2)C(=O)NC3=O)c1)c1cccs1,-,-,-29.9,-,0,0,0,-
CCc1ccc2[nH]c(C(=O)Nc3ccc4c(c3)OCO4)cc2c1,0,-,-26.0,-,0,0,0,?
CC(C)(C)n1nnnc1C(c1cccs1)N(Cc1ccccc1)Cc1cccnc1 (centres undefined),-,0,-,0,-,-,-,-
O=C(C[C@@H]1CC[C@@H](NC(=O)Nc2cc(F)ccc2F)[C@@H](CO)O1)NCc1ccccn1,0,0,0,0,0,0,-,-
C[C@@H]1CN([C@@H](C)CO)C(=O)c2c(c3ccccc3n2C)-c2ccccc2CO[C@@H]1CN(C)C(=O)[C@@H](Cc1ccccc1)N(C)C,0,0,0,0,0,0,-,-
O=C(COC(=O)C1CC2C=CC1C2)Nc1ccc([N+](=O)[O-])cc1 (centres undefined),0,0,-31,0,0,0,0,0
Cc1ccc(CSCC(=O)Nc2ccccc2F)cc1,0,0,-22.6,0,0,?,0,?
COc1ccc(C2CC(c3ccc(Br)cc3)=NN2C(=O)CN2CCCC2)cc1 (centres undefined),0,-,-19.2,-,0,0,0,?
Cc1noc(C)c1S(=O)(=O)Nc1ccc2c(c1)CC(=O)N([C@@H](C)CO)C[C@@H](C)[C@H](CN(C)C(=O)Nc1ccc(C(F)(F)F)cc1)O2,0,0,0,0,0,0,-,-
Cc1cc(Br)c2nc(-c3ccc(Cl)cc3)c(Cc3cccc(Cl)c3)n2c1,0,-,-18.9,-,0,0,?,?
O=C1OC[C@@H]2CCCN2C(=O)[C@@H](CC(=O)N(CCO)Cc2ccccc2)C/C=C\C[C@H]1Cc1ccc(F)cc1,0,0,-21.1,0,0,0,0,0
C[C@H]1CN([C@@H](C)CO)C(=O)c2cc(NS(=O)(=O)c3cn(C)cn3)ccc2O[C@H]1CN(C)C,0,0,0,0,-,0,-,-
Cc1ccccc1-n1c([C@@H]2C[C@H]2c2ccccc2)n[nH]c1=S,0,0,-28,0,0,0,0,0
O=S(=O)(Cc1ccco1)Cc1nc(-c2ccc(Cl)cc2)cs1,0,0,-33.8,0,0,0,0,0
COc1ccc(OC)c(NC(=O)CN(C)CC(=O)Nc2ccccc2Br)c1,0,-,-24.5,-,0,0,0,?
Cc1ccc(-c2cc(C(=O)O)c3ccccc3n2)s1,0,0,0,0,0,0,-,-
Cc1c(C)n(CC(O)CNc2ccccc2)c2ccccc12 (centres undefined),0,-,0,-,0,-,-,-
COc1ccc(NC(=O)Nc2cccc3c2O[C@@H](CN(C)S(=O)(=O)c2ccc(Cl)cc2)[C@H](C)CN([C@H](C)CO)C3=O)cc1,-,0,0,0,0,0,-,?
Nc1nc(-c2cc(-c3ccccc3)no2)cs1,0,0,-19.0,0,0,?,0,?
O=C([C@H]1[C@H](CO)[C@H]2Cn3c(ccc(C4=CCCC4)c3=O)[C@@H]1N2C(=O)c1ccccc1)N1CCOCC1,-,-,0,0,-,?,-,-
CC(C)(C)c1ccc(C(CC(=O)O)NC(=O)Cc2ccc(Cl)cc2)cc1 (centres undefined),0,0,-24,0,0,0,0,?
Cc1ccccc1COc1ccc(-c2nn[nH]n2)cc1,0,-,-25.4,0,0,0,?,-
SMILES,FN deposition inh,PGC1a acetyl inh,Ecoli rRNA inh,PglD DTNB,HIV Env fusion,DENV2 CPE,AID977621,AID977628
O=C(NCCCn1ccnc1)c1sc2cc([N+](=O)[O-])ccc2c1Cl,0,0,-15.7,-,0,?,0,0
Cc1cccc(-c2nsc(SCC(=O)NCC3CCCO3)n2)c1 (centres undefined),0,-,-22,-,0,0,0,0
CO[C@H]1CN(C)C(=O)c2cc(NC(=O)C3CCCC3)ccc2OC[C@H](C)N(C)C[C@H]1C,0,-,0,0,-,0,-,-
COc1ccc(-c2csc(N)n2)cc1F,0,0,-17,-,0,0,0,0
COc1ccccc1NC(=O)CSc1nccn1Cc1ccc(F)cc1,0,0,-24,0,0,?,0,-
CO[C@@H]1CN(C)C(=O)c2cc(NC(=O)Nc3ccc(F)cc3)ccc2OC[C@@H](C)N(C(=O)c2cnccn2)C[C@H]1C,0,0,0,0,0,0,-,-
C[C@@H]1CN([C@H](C)CO)C(=O)c2c(c3ccccc3n2C)-c2ccccc2CO[C@H]1CN(C)S(=O)(=O)c1ccc(C(F)(F)F)cc1,0,0,0,-,-,0,-,-
COc1ccc(S(=O)(=O)N(C)C[C@H]2OCCCC[C@@H](C)Oc3ccc(NC(=O)Nc4cccc5ccccc45)cc3C(=O)N([C@@H](C)CO)C[C@H]2C)cc1,-,0,0,0,0,0,-,-
O=C(CC1C(=O)NCCN1Cc1cccc(F)c1)NC1CCC1 (centres undefined),0,0,0,0,0,0,-,-
COc1ccc(OC)c(CN2CCCC(C(=O)c3ccccc3SC)C2)c1 (centres undefined),0,0,-18.4,-,0,0,-,?
O=[N+]([O-])c1cccc(-c2cc3cccc[n+]3cc2-c2cccc([N+](=O)[O-])c2)c1,0,0,-,0,0,-,-,-
COc1ccc(S(=O)(=O)N(C)C[C@@H]2Oc3ccc(NS(=O)(=O)c4cccs4)cc3CC(=O)N([C@@H](C)CO)C[C@H]2C)cc1,-,0,0,0,0,0,-,-
C[C@H]1CN([C@@H](C)CO)C(=O)Cc2cc(NC(=O)CCC(F)(F)F)ccc2O[C@@H]1CN(C)CC1CC1,0,0,0,0,0,0,-,-
Cc1cccc(NC(=O)c2c(C)nn(-c3ccccc3)c2Cl)c1,0,-,-35,-,0,0,0,0
Cc1cccc(-n2cnc3cc([N+](=O)[O-])ccc32)c1,0,-,-16,0,0,0,0,0
O=[N+]([O-])c1ccc(/C=C/c2ccc3cccc([N+](=O)[O-])c3n2)cc1,0,-,-17.9,-,0,?,0,0
Cc1nc(N2CCC(C)CC2)c(C#N)c(C)c1[N+](=O)[O-],0,0,-25,-,0,0,0,0
COc1ccc(Cc2nnc(Nc3ccc(C)cc3)o2)cc1OC,0,0,-19.4,0,0,0,-,0
Cc1noc(C)c1NC(=O)N(C)C[C@H]1Oc2ccc(NC(=O)NC3CCCCC3)cc2CC(=O)N([C@@H](C)CO)C[C@H]1C,-,0,0,0,0,0,-,-
C[C@H](CO)N1C[C@H](C)[C@@H](CN(C)Cc2ccncc2)OCCCC[C@H](C)Oc2ccc(NS(=O)(=O)c3ccccc3)cc2C1=O,0,0,0,0,0,0,-,-
